Source: ChEMBL document CHEMBL4354819, “Discovery of Novel Small Molecule Dual Inhibitors Targeting Toll-Like Receptors 7 and 8” (J Med Chem, 2019)

What was measured:
[1] = molecular target: T1, Toll-like receptor 8 (Homo sapiens) (UniProt Q9NR97); test: Inhibition of human TLR8 expressed in HEK293 cells assessed as reduction in R848-induced NFkappaB production at 1.5 to 5 uM incubated for 16 hrs by quanti-blue SEAP assay; format: cell-based
T1 sequence (whole entry): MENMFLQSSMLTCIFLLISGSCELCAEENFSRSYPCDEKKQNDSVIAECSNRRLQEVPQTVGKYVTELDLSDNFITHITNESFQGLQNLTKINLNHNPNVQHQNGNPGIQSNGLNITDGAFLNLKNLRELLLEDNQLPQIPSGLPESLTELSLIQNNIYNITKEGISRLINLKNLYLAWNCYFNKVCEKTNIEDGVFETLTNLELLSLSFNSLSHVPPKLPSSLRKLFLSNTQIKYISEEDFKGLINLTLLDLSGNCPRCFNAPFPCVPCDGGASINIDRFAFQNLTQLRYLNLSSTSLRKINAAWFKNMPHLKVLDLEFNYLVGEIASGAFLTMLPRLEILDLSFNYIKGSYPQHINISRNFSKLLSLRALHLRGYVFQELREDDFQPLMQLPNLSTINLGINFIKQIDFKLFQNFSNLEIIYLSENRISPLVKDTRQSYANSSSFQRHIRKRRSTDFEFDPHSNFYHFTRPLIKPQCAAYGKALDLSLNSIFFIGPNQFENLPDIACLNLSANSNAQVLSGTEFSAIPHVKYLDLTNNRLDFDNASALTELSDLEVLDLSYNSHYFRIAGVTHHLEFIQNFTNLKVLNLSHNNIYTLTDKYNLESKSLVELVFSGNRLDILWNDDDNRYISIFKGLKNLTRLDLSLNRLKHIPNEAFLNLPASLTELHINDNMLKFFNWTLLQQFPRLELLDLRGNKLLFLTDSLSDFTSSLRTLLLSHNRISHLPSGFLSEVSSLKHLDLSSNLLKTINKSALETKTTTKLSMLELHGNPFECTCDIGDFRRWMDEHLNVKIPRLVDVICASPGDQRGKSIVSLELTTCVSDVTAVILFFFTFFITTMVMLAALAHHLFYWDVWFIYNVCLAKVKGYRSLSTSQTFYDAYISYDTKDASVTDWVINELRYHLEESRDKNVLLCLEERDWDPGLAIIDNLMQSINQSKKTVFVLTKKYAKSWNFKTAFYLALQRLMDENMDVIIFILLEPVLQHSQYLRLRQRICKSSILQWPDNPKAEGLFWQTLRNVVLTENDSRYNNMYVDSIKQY
Procedure, shortened: (§1)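 Selectivity panel in stably transfected HEK 293-Blue cells, each overexpressing one human TLR with an inducible SEAP reporter. Agonists: Pam3CSK4 (TLR1/2), Pam2CSK4 (TLR2/6), poly(I:C) (TLR3), LPS (TLR4), R848 (TLR7/8), ODN 2006 (TLR9). Cells were exposed to compound for 16 h. Activity = (raw − untreated)/(ligand + solvent − untreated), with ligand + solvent set as 100%.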

[2] = molecular target: T2, Toll-like receptor 7 (Homo sapiens) (UniProt Q9NYK1); test: Inhibition of human TLR7 expressed in HEK293 cells assessed as reduction in resiquimod-induced NFkappaB production at 1.5 to 5 uM incubated for 16 hrs by quanti-blue SEAP assay; format: cell-based; procedure, shortened: as §1
T2 sequence (whole entry): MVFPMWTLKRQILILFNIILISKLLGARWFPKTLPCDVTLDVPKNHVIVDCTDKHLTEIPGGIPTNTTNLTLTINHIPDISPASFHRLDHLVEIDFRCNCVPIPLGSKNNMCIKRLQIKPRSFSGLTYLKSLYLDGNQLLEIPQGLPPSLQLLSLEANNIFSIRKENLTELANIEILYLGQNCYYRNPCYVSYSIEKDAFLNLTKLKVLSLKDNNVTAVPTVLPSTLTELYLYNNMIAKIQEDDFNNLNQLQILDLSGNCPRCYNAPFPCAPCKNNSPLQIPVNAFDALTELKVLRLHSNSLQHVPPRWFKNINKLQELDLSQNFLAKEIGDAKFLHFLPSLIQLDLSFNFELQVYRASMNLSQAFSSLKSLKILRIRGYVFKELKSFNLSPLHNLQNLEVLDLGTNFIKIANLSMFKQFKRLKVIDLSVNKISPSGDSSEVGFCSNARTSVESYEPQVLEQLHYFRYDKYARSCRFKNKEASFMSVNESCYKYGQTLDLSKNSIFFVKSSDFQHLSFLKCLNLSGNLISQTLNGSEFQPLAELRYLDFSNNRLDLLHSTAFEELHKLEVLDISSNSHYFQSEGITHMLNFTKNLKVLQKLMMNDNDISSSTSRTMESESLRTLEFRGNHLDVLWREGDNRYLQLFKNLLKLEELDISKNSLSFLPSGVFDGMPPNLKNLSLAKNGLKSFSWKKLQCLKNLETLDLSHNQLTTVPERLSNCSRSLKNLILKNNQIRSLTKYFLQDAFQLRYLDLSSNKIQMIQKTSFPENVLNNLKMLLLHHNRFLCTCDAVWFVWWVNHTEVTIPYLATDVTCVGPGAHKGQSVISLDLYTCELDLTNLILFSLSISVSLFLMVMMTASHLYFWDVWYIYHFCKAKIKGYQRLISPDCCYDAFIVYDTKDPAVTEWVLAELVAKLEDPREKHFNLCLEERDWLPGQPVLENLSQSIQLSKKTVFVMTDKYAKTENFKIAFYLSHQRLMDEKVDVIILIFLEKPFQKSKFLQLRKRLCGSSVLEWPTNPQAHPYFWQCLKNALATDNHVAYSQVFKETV

Toll-like receptor 8 = molecular target: T3, Toll-like receptor 8 (Homo sapiens, UniProt Q9NR97); test: Inhibition of human TLR8 expressed in HEK293 cells assessed as reduction in R848-induced NFkappaB production incubated for 16 hrs by quanti-blue SEAP assay; format: cell-based
T3 sequence (Q9NR97 whole entry): T1 sequence (whole entry)
Procedure, shortened: (§2)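 HEK 293-Blue cells stably expressing hTLR7 or hTLR8 with an inducible SEAP reporter were incubated 16 h with compound under 1 µg/mL R848 stimulation. SEAP was read at 620 nm. Data were normalized to the R848 control, and IC50 was taken from concentration-response curves. […] Mean ± s.d., n = 3 independent experiments.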

[3] = molecular target: Toll-like receptor 8 (Homo sapiens) (UniProt Q9NR97); test: Inhibition of human TLR8 expressed in HEK293 cells assessed as reduction in resiquimod-induced NFkappaB production at 1.5 to 5 uM incubated for 16 hrs by quanti-blue SEAP assay
[4] = molecular target: Toll-like receptor 7 (Homo sapiens) (UniProt Q9NYK1); test: Inhibition of human TLR7 expressed in HEK293 cells assessed as reduction in R848-induced NFkappaB production incubated for 16 hrs by quanti-blue SEAP assay; conditions: concentration not given here
[5] = molecular target: T2, Toll-like receptor 7 (Homo sapiens); test: Inhibition of human TLR7 expressed in HEK293 cells assessed as reduction in R848-induced NFkappaB production at 50 uM incubated for 16 hrs by quanti-blue SEAP assay relative to control; format: cell-based; procedure, shortened: as §2
Toll-like receptor 7 = molecular target: T4, Toll-like receptor 7 (Homo sapiens, UniProt Q9NYK1); test: Inhibition of human TLR7 expressed in HEK293 cells assessed as reduction in R848-induced NFkappaB production incubated for 16 hrs by quanti-blue SEAP assay; format: cell-based; procedure, shortened: as §2
T4 sequence (Q9NYK1 whole entry): T2 sequence (whole entry)

[6] = molecular target: T1, Toll-like receptor 8 (Homo sapiens); test: Inhibition of human TLR8 expressed in HEK293 cells assessed as reduction in R848-induced NFkappaB production at 50 uM incubated for 16 hrs by quanti-blue SEAP assay relative to control; format: cell-based; procedure, shortened: as §2

inhibition [2] [%]	IC50 (Toll-like receptor 8) [nM]	SMILES	other results
0	> 50000	O=C(Nc1ccc(Oc2cc(C(F)(F)F)cc(C(F)(F)F)c2)cc1)c1ccc(O)cc1F	
0	4020	O=C(Nc1ccc(Oc2cc(C(F)(F)F)cc(C(F)(F)F)c2)cc1O)c1c(F)cccc1Cl	
	1110	O=C(Nc1ccc(Oc2cc(C(F)(F)F)cc(C(F)(F)F)c2)cc1)c1cc(Cl)ccc1F	inhibition [5]: 20 to 30%
0		C#Cc1cccc(F)c1C(=O)Nc1ccc(Oc2cc(C(F)(F)F)cc(C(F)(F)F)c2)cc1	inhibition [1]: 0%
	6000	O=C(Nc1ccc(Oc2cc(C(F)(F)F)cc(C(F)(F)F)c2)cc1)c1c(F)cccc1Br	IC50 (Toll-like receptor 7): 1000 nM
0		O=S(=O)(Nc1ccc(Oc2cc(C(F)(F)F)cc(C(F)(F)F)c2)cc1)c1c(F)cccc1Cl	inhibition [1]: 0%
	> 50000	Nc1ccc(C(=O)Nc2ccc(Oc3cc(C(F)(F)F)cc(C(F)(F)F)c3)cc2)c(F)c1	IC50 (Toll-like receptor 7): > 50000 nM
0		O=C(Nc1cccc(Oc2cc(C(F)(F)F)cc(C(F)(F)F)c2)c1)c1c(F)cccc1Cl	

The remaining lines, values behind:

SMILES	inhibition [2] [%]	IC50 (Toll-like receptor 8) [nM]	other results
O=C(Nc1ccc(Oc2cc(C(F)(F)F)cc(C(F)(F)F)c2)cc1)c1c(F)cccc1F			inhibition [1]: 0%
N#Cc1c(Cl)cccc1COc1ccc(-c2nnco2)cc1		2520	
O=[N+]([O-])c1c(Cl)cccc1Oc1ccc(-c2nnco2)cc1		770	
Cc1nnc(-c2ccc(C(=O)Oc3cccc(Cl)c3C#N)cc2)o1			inhibition [1]: 0%
O=C(Nc1ccc(Oc2cc(Br)cc(C(F)(F)F)c2)cc1)c1c(F)cccc1Cl		2320	
O=C(Nc1cc(C(F)(F)F)cc(C(F)(F)F)c1)c1c(F)cccc1Cl			IC50 [3]: 1400 nM; inhibition [4]: 0%
N#Cc1c(Br)cccc1Oc1ccc(-c2nnco2)cc1		880	
O=C(Nc1ccc(Oc2cccc(C(F)(F)F)c2)cc1)c1c(F)cccc1Cl		2410	IC50 (Toll-like receptor 7): 2650 nM
O=C(Nc1ccc(Oc2cc(I)cc(C(F)(F)F)c2)cc1)c1c(F)cccc1Cl		> 5000	
O=C(Nc1ccc(Oc2cc(C(F)(F)F)cc(C(F)(F)F)c2)cc1)C1CCCCC1	0		inhibition [1]: 0%
O=C(Nc1ccc(Oc2cc(C(F)(F)F)cc(C(F)(F)F)c2)cc1)c1c(F)cccc1C(F)(F)F			inhibition [5]: 20 to 30%; inhibition [6]: 20 to 30%
O=C(Nc1ccc(Oc2cc(O)cc(C(F)(F)F)c2)cc1)c1c(F)cccc1Cl	0		inhibition [1]: 0%
O=C(Nc1ccc(Oc2cc(C(F)(F)F)cc(C(F)(F)F)c2)cc1)c1ccc2[nH]ccc2c1			IC50 (Toll-like receptor 7): > 50000 nM; inhibition [6]: 20 to 30%
Nc1c(Cl)cccc1Oc1ccc(-c2nnco2)cc1		5290	
